Data set [1] deals with Felis catus. Briefly: Dose estimated to produce 25 mm Hg fall in mean systemic blood pressure of anesthetized cat at 10 min after administration. Type of data set: functional.
The species named for data set [2] is Rattus norvegicus. Kind of data set: Delta BP refers to difference in systolic blood pressure of SH rats. Type of data set: functional, Artery. Put shortly: (§1)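 Male spontaneously hypertensive rats (Wistar–Okamoto, 250–300 g, 12–16 weeks), conscious. Dosed orally once daily for 5 days in 0.9% NaCl or 0.5% carboxymethylcellulose (10 mL/kg); vehicle control group. Rats warmed at 37–38 °C for 10 min, then systolic pressure taken by tail-cuff (piezoelectric pulse detection). ΔBP = pre-first-dose minus 2 h after fifth dose; mean ± SEM, six animals.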

Data set [3] is filed under the species Rattus norvegicus. Kind of data set: Evaluated for antihypertensive activity in hypertensive(SH) rat.
Data set [4] deals with Felis catus. Kind of data set: Dose estimated to produce a fall in mean blood pressure of anesthetized cat at 10 min after administration. It counts as functional. In a few lines:
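Cats (2.5–4.0 kg, either sex), ether induction, chloralose 70 mg/kg iv maintenance. Compound in distilled water or propylene glycol given via femoral vein at 0.01–10 mg/kg. Fall in mean arterial pressure read 10 min post-dose; ED25 (dose for 25 mmHg fall) calculated from log dose–response curve.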

Data set [5] relates to Rattus norvegicus. Briefly: Difference in systolic blood pressure of SH rats observed prior to the first application and 2 hr after the fifth application at the oral dose of 25 mg/kg was expressed as Delta BP. Type of data set: functional, Artery. In a few lines: as §1
Data set [6] relates to Oryctolagus cuniculus. Kind of data set: Hypotensive activity of compound was evaluated by measuring initial blood pressure in rabbits after administering 10 ug/kg intravenously. Type of data set: functional. Put shortly:
(§2)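 Anesthetized rabbits. Dosing by femoral vein catheter at 10, 25 or 50 µg/kg. Records initial BP, maximal fall in mean arterial pressure, percent hypotension and duration of hypotension. Mean ± SEM, 6–7 experiments per dose.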

The subject of data set [7] is Oryctolagus cuniculus. Kind of data set: Percent hypotension was determined in rabbits after administering 10 ug/kg intravenously. It counts as functional. In a few lines:
as §2

Data set [8] has as its system Oryctolagus cuniculus. Briefly: Hypotensive activity of compound was evaluated by measuring fall in blood pressure in rabbits after administering 10 ug/kg intravenously. It counts as functional. In a few lines:
as §2

Data set [9] deals with Canis familiaris. Kind of data set: Percent hypotension was determined in dogs after administering 50 ug/kg intravenously. Type of data set: functional, Canis lupus familiaris. Put shortly:
(§3)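 Mongrel dogs (10–16 kg, either sex) anesthetized with pentobarbitone sodium 35 mg/kg iv. Dosing by femoral vein catheter at 25, 50 or 100 µg/kg. Records initial BP, maximal fall in mean arterial pressure, percent hypotension and duration. Mean ± SEM, 3–8 experiments per dose.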

The nature of data set [10]: Compound was tested for toxicity in mice after intraperitoneal administration. It counts as organism-based. The conditions noted are these: mouse, in vivo, ip. In a few lines:
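Mice (18–22 g), either sex. Compound dissolved in distilled water or suspended in 0.5% (carboxymethyl)cellulose and given ip at 10, 30, 100, 300 and 1000 mg/kg, 1 mL/100 g body weight. Animals observed for 48 h; approximate LD50 calculated by the Campbell and Richter method.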

Data set [11] relates to Canis familiaris. Briefly: Duration for hypotensive action in dogs after administering 50 ug/kg intravenously. Type of data set: functional, Canis lupus familiaris. Put shortly: as §3
The test system of data set [12] is Felis catus. Kind of data set: Duration for hypotensive action in cats after administering 50 ug/kg intravenously. It counts as functional. In a few lines:
(§4)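 Cats (2.5–4.0 kg, either sex) under ether, maintained on chloralose 70 mg/kg iv. Dosing by femoral vein catheter at 10, 25 or 50 µg/kg. Records initial BP, peak fall in mean arterial pressure, percent hypotension and response duration. Mean ± SEM, five experiments per dose.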

For data set [13], the system named is Felis catus. Kind of data set: Percent hypotension was determined in cats after administering 25 ug/kg intravenously. It counts as functional. Put shortly:
as §4

The test system of data set [14] is Oryctolagus cuniculus. Kind of data set: Hypotensive activity of compound was evaluated by measuring initial blood pressure in rabbits after administering 25 ug/kg intravenously. It counts as functional. Put shortly: as §2
The subject of data set [15] is Felis catus. Briefly: Hypotensive activity of compound was evaluated by measuring fall in blood pressure in cats after administering 10 ug/kg intravenously. It counts as functional. In a few lines: as §4
In data set [16] the test system is Oryctolagus cuniculus. Kind of data set: Hypotensive activity of compound was evaluated by measuring fall in blood pressure in rabbits after administering 50 ug/kg intravenously. It counts as functional. Put shortly: as §2
Data set [17] deals with Felis catus. Briefly: Percent hypotension was determined in cats after administering 10 ug/kg intravenously. It counts as functional. Put shortly: as §4
In data set [18] the test system is Canis familiaris. Briefly: Duration for hypotensive action in dogs after administering 25 ug/kg intravenously. Type of data set: functional, Canis lupus familiaris. Put shortly:
as §3

Data set [19] relates to Felis catus. Kind of data set: Hypotensive activity of compound was evaluated by measuring initial blood pressure in cats after administering 10 ug/kg intravenously. It counts as functional. Put shortly:
as §4

Data set [20] relates to Canis familiaris. Kind of data set: Percent hypotension was determined in dogs after administering 100 ug/kg intravenously. Type of data set: functional, Canis lupus familiaris. In a few lines: as §3
In data set [21] the test system is Oryctolagus cuniculus. Kind of data set: Hypotensive activity of compound was evaluated by measuring initial blood pressure in rabbits after administering 50 ug/kg intravenously. Type of data set: functional. In a few lines: as §2
Data set [22] deals with Canis familiaris. Briefly: Hypotensive activity of compound was evaluated by measuring fall in blood pressure in dogs after administering 100 ug/kg intravenously. It counts as functional, Canis lupus familiaris. Put shortly:
as §3

Data set [23] deals with Canis familiaris. Kind of data set: Hypotensive activity of compound was evaluated by measuring initial blood pressure in dogs after administering 100 ug/kg intravenously. It counts as functional, Canis lupus familiaris. Put shortly: as §3
In data set [24] the test system is Felis catus. Kind of data set: Hypotensive activity of compound was evaluated by measuring fall in blood pressure in cats after administering 50 ug/kg intravenously. It counts as functional. In a few lines: as §4
For data set [25], the system named is Oryctolagus cuniculus. Briefly: Duration for hypotensive action in rabbits after administering 25 ug/kg intravenously. Type of data set: functional. Put shortly: as §2
The test system of data set [26] is Felis catus. Kind of data set: Hypotensive activity of compound was evaluated by measuring initial blood pressure in cats after administering 50 ug/kg intravenously. It counts as functional. In a few lines:
as §4

The subject of data set [27] is Felis catus. Kind of data set: Hypotensive activity of compound was evaluated by measuring initial blood pressure in cats after administering 25 ug/kg intravenously. It counts as functional. Put shortly:
as §4

Data set [28] has as its system Canis familiaris. Kind of data set: Duration for hypotensive action in dogs after administering 100 ug/kg intravenously. Type of data set: functional, Canis lupus familiaris. Put shortly: as §3
Data set [29] deals with Oryctolagus cuniculus. Kind of data set: Hypotensive activity of compound was evaluated by measuring fall in blood pressure in rabbits after administering 25 ug/kg intravenously. It counts as functional. Put shortly:
as §2

Data set [30] deals with Canis familiaris. Briefly: Percent hypotension was determined in dogs after administering 25 ug/kg intravenously. It counts as functional, Canis lupus familiaris. In a few lines:
as §3

Data set [31] concerns Oryctolagus cuniculus. Briefly: Percent hypotension was determined in rabbits after administering 25 ug/kg intravenously. It counts as functional. Put shortly:
as §2

Data set [32] deals with Felis catus. Kind of data set: Blood pressure lowering activity in anesthetized cats after intravenous administration of […] of compound. It counts as functional.
Data set [33] concerns Oryctolagus cuniculus. Briefly: Duration for hypotensive action in rabbits after administering 10 ug/kg intravenously. It counts as functional. Put shortly:
as §2

Data set [34] deals with Canis familiaris. Kind of data set: Hypotensive activity of compound was evaluated by measuring fall in blood pressure in dogs after administering 50 ug/kg intravenously. Type of data set: functional, Canis lupus familiaris. In a few lines:
as §3

The subject of data set [35] is Felis catus. Kind of data set: Hypotensive activity of compound was evaluated by measuring fall in blood pressure in cats after administering 25 ug/kg intravenously. Type of data set: functional. Put shortly: as §4
For data set [36], the system named is Canis familiaris. Kind of data set: Hypotensive activity of compound was evaluated by measuring fall in blood pressure in dogs after administering 25 ug/kg intravenously. It counts as functional, Canis lupus familiaris. In a few lines:
as §3

Data set [37] deals with Canis familiaris. Kind of data set: Hypotensive activity of compound was evaluated by measuring initial blood pressure in dogs after administering 25 ug/kg intravenously. Type of data set: functional, Canis lupus familiaris. In a few lines: as §3
Data set [38] deals with Felis catus. Kind of data set: Duration for hypotensive action in cats after administering 10 ug/kg intravenously. It counts as functional. In a few lines:
as §4

For data set [39], the system named is Rattus norvegicus. Kind of data set: Difference in systolic blood pressure of SH rats observed prior to the first application and 2 hr after the fifth application at the oral dose of 5 mg/kg was expressed as Delta BP. It counts as functional, Artery. Put shortly:
as §1

The subject of data set [40] is Felis catus. Kind of data set: Duration for hypotensive action in cats after administering 25 ug/kg intravenously. It counts as functional. Put shortly:
as §4

For data set [41], the system named is Oryctolagus cuniculus. Briefly: Duration for hypotensive action in rabbits after administering 50 ug/kg intravenously. It counts as functional. In a few lines:
as §2

Data set [42] has as its system Canis familiaris. Briefly: Hypotensive activity of compound was evaluated by measuring initial blood pressure in dogs after administering 50 ug/kg intravenously. It counts as functional, Canis lupus familiaris. In a few lines:
as §3

For data set [43], the system named is Oryctolagus cuniculus. Kind of data set: Percent hypotension was determined in rabbits after administering 50 ug/kg intravenously. It counts as functional. Put shortly:
as §2

Data set [44] deals with Felis catus. Kind of data set: Percent hypotension was determined in cats after administering 50 ug/kg intravenously. Type of data set: functional. Put shortly: as §4

The LD50 is the dose at which mortality reaches 50%. Higher therefore signals lower toxicity.

As for `COc1cc2c(cc1OC)-c1cc(N(C)c3c(F)cccc3F)nc(=O)n1CC2`, the figures for the ED25 with Felis catus [1] and in the data set on Felis catus [4] were 6 mg/kg and 0.03 mg/kg, respectively. Moreover, the Delta blood pressure in the data set filed under Rattus norvegicus [2] and with Rattus norvegicus [5] was 0 mmHg throughout. The Antihypertensive activity in the data set listed under Rattus norvegicus [3] was found to be 10 mg/kg.

On to `COc1cc2c(cc1OC)-c1c/c(=N\c3c(C)cc(C)cc3C)n(C)c(=O)n1CC2.Cl` [TREQUINSIN HYDROCHLORIDE], for which the BP with Oryctolagus cuniculus [6] was 93.8 mmHg; in the data set with Oryctolagus cuniculus [8] it was 17.4 mmHg; in the data set on Oryctolagus cuniculus [14] it was 89.6 mmHg; with Felis catus [15], 17 mmHg; with Oryctolagus cuniculus [16], 24.2 mmHg; in the data set on Felis catus [19], 110 mmHg. The BP in the data set with Oryctolagus cuniculus [21] is 84.2 mmHg; with Canis familiaris [22], 56.1 mmHg; in the data set with Canis familiaris [23], 168.3 mmHg; with Felis catus [24] it was 34.2 mmHg; in the data set with Felis catus [26] it was 125 mmHg; in the data set with Felis catus [27] it was 116 mmHg. The BP with Oryctolagus cuniculus [29] turned out to be 26.4 mmHg; in the data set with Canis familiaris [34], 40.8 mmHg; in the data set with Felis catus [35], 25.8 mmHg; in the data set on Canis familiaris [36], 37.5 mmHg; with Canis familiaris [37], 168.8 mmHg; in the data set on Canis familiaris [42], 163.3 mmHg. The Hypotension was found to be 18.6% in the data set with Oryctolagus cuniculus [7]; 25.4% with Canis familiaris [9]; 23.4% with Felis catus [13]; 16.8% in the data set on Felis catus [17]; 33.7% in the data set on Canis familiaris [20]; 22.9% in the data set with Canis familiaris [30]. Moreover, the values for the Hypotension with Oryctolagus cuniculus [31], in the data set with Oryctolagus cuniculus [43] and with Felis catus [44] were 29.9%, 28.5% and 28.6%, respectively. The ED25 in the data set on Felis catus [1] and with Felis catus [32] was 0.025 mg/kg throughout. Also, in data set [10], the LD50 came to 150 mg/kg. Further, the Duration in the data set on Canis familiaris [11] turned out to be 98.3 min; in the data set on Felis catus [12] it was 82.5 min; with Canis familiaris [18] it was 50 min; in the data set on Oryctolagus cuniculus [25] it was 57.8 min; in the data set with Canis familiaris [28], 140 min; in the data set on Oryctolagus cuniculus [33], 20.7 min. For the same molecule, the Duration in the data set with Felis catus [38] came to 16 min; in the data set with Felis catus [40], 45 min; with Oryctolagus cuniculus [41], 70 min. For the same molecule, in the data set on Rattus norvegicus [39], the Delta blood pressure was -41 mmHg.

The record behind these values is ChEMBL document CHEMBL1122780, “Trequinsin, a potent new antihypertensive vasodilator in the series of 2-(arylimino)-3-alkyl-9,10-dimethoxy-3,4,6,7-tetrahydro-2H-py rim ido [6,1-a]isoquinolin-4-ones” (J Med Chem, 1984).
